The structures appear in SMILES notation.

The target in assay [1] is T1, Polyamine deacetylase HDAC10 (Homo sapiens, UniProt Q969S8).
T1 sequence (Q969S8 whole entry): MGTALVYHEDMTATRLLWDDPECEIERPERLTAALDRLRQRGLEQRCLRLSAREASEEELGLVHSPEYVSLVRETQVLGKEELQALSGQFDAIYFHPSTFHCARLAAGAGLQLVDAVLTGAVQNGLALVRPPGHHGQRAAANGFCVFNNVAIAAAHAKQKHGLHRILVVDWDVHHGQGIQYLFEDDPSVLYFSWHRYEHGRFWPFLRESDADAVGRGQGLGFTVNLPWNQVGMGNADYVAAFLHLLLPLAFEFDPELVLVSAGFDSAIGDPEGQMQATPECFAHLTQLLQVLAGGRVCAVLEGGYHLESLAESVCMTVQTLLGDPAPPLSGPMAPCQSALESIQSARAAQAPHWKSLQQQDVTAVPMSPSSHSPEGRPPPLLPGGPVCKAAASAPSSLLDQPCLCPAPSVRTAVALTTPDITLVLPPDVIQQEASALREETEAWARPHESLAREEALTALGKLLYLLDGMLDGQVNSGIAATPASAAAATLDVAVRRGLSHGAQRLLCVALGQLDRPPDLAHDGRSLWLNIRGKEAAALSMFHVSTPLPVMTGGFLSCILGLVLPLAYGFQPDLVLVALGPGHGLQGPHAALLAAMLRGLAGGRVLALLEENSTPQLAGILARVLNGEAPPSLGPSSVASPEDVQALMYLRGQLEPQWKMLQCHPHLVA
Put plainly: Inhibition of human HDAC10 by fluorimetry. In a few lines:
(§1)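 Each purified single HDAC isoform incubated with fluorogenic substrate, a p53 fragment (residues […], Arg-His-Lys-Lys(Ac)) carrying an ε-acetylated lysine; deacetylation releases fluorophore, read by fluorimeter. Compounds tested as 10 doses, 1:3 serial dilution starting from 50 µM solution. IC50 from dose-response inhibition curves; trichostatin A as reference compound.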

Assay [2] addresses Histone deacetylase 4 (Homo sapiens, UniProt P56524). Put plainly: Inhibition of human HDAC4 by fluorimetry. The method in brief: as §1
In assay [3] the test system is NCI-H460. The assay can be described thus: Cytotoxicity against human H460 cells after 24 hrs by sulforhodamine B assay. The class given is functional, cell-based. Conditions: NCI-H460, 24 h. On the technique in general: Sulforhodamine B stains cellular protein and so reports cell mass.
Assay [4] has as its target Histone deacetylase 2 (Homo sapiens, UniProt Q92769). Put plainly: Inhibition of human HDAC2 by fluorimetry. The method in brief:
as §1

The target in assay [5] is T2, Histone deacetylase 7 (Homo sapiens, UniProt Q8WUI4).
T2 sequence (Q8WUI4 whole entry): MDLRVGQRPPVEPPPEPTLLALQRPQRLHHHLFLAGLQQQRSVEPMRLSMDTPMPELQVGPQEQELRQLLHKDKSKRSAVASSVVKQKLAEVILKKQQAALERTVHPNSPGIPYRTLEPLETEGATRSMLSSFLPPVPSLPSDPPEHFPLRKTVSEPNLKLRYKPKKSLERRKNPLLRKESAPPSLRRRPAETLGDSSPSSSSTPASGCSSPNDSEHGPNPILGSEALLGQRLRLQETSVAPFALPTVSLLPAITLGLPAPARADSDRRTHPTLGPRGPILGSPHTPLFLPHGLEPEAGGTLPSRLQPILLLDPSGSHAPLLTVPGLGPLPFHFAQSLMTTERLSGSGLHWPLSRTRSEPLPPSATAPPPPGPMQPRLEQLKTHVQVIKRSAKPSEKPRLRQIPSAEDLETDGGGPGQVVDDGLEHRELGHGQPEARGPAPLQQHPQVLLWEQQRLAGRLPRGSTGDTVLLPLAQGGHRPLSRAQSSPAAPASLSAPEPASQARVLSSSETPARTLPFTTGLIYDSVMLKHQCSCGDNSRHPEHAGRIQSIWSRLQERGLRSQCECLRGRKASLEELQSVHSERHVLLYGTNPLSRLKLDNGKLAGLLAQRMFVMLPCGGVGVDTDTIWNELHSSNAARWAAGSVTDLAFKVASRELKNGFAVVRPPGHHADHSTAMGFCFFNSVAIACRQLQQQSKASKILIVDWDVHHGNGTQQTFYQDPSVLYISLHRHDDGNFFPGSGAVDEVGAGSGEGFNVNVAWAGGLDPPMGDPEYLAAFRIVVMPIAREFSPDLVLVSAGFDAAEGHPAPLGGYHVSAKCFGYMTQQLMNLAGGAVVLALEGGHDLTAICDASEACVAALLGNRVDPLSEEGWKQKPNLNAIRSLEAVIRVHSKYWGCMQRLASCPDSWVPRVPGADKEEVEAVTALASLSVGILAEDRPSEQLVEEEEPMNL
Put plainly: Inhibition of human HDAC7 by fluorimetry.

Assay [6] has as its target Histone deacetylase 9 (Homo sapiens, UniProt Q9UKV0). The assay can be described thus: Inhibition of human HDAC9 by fluorimetry. The method in brief:
as §1

The subject of assay [7] is HCT-116. The assay can be described thus: Cytotoxicity against human HCT116 cells after 24 hrs by sulforhodamine B assay. In kind it is functional, cell-based. Conditions: HCT-116, 24 h.
Assay [8] has as its target Histone deacetylase 1 (Homo sapiens, UniProt Q13547). The assay can be described thus: Inhibition of human HDAC1 by fluorimetry. In a few lines: as §1
The target of assay [9] is Histone deacetylase 3 (Homo sapiens, UniProt O15379). The assay can be described thus: Inhibition of human HDAC3 by fluorimetry. In a few lines:
as §1

In assay [10] the target is T3, Histone deacetylase 11 (Homo sapiens, UniProt Q96DB2).
T3 sequence (Q96DB2 whole entry): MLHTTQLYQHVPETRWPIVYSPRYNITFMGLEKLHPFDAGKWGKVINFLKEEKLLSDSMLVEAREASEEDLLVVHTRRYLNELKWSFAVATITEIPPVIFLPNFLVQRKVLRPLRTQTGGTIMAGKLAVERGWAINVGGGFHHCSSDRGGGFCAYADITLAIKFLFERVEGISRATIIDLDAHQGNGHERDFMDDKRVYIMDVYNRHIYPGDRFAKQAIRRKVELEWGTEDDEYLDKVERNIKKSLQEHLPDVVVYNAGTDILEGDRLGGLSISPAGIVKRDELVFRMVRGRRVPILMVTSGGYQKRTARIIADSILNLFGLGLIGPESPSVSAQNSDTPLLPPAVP
The assay can be described thus: Inhibition of human HDAC11 by fluorimetry. In a few lines:
as §1

In assay [11] the target is T4, Histone deacetylase 8 (Homo sapiens, UniProt Q9BY41).
T4 sequence (Q9BY41 whole entry): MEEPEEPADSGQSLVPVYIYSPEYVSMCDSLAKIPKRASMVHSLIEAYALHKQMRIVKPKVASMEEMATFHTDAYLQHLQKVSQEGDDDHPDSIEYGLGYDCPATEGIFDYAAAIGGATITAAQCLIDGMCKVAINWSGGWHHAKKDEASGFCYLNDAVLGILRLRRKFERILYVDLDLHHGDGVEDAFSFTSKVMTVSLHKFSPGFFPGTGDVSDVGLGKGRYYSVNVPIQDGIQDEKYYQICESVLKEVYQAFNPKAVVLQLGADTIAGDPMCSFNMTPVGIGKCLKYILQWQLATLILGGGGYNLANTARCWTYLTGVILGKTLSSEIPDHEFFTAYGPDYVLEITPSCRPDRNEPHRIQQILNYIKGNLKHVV
Put plainly: Inhibition of human HDAC8 by fluorimetry. In a few lines: as §1

Sequence of Histone deacetylase 4 (P56524 whole entry): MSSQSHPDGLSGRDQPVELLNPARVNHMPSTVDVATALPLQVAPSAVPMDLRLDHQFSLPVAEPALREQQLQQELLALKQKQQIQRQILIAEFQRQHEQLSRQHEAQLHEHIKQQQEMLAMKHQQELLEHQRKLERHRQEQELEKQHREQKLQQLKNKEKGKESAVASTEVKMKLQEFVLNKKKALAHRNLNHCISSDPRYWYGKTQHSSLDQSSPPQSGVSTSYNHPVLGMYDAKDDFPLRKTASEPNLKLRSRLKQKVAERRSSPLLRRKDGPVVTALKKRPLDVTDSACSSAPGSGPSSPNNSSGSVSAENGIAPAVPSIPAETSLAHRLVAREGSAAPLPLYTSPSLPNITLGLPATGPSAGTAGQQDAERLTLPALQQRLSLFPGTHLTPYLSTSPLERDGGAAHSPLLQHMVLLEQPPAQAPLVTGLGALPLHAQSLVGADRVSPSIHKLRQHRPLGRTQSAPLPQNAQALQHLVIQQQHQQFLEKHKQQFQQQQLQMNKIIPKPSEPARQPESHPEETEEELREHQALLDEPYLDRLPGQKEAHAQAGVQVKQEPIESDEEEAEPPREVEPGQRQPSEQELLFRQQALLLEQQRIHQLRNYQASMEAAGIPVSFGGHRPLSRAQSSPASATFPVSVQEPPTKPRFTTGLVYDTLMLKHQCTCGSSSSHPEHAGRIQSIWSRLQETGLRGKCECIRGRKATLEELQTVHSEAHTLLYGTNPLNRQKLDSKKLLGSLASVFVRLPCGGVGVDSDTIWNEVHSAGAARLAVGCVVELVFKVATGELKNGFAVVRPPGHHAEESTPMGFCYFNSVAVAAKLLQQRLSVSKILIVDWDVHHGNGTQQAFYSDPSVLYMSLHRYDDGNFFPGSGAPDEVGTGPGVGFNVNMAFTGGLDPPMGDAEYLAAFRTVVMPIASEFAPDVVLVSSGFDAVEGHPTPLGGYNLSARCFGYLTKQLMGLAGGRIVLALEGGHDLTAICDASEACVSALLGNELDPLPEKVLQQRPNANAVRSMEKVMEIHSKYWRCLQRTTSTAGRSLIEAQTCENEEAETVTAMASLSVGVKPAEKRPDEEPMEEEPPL
Sequence of Histone deacetylase 3 (O15379 whole entry): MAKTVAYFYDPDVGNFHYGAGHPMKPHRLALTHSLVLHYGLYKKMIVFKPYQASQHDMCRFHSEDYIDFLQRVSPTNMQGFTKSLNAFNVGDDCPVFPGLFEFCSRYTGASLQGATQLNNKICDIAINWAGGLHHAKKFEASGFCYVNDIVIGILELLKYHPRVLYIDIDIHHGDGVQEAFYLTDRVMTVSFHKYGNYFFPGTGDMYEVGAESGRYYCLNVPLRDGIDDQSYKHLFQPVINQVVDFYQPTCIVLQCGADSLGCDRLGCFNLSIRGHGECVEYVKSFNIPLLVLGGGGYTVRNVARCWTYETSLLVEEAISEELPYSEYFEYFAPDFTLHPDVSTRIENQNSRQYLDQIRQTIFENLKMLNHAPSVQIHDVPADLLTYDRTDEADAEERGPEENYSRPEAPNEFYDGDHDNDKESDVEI
Sequence of Histone deacetylase 1 (Q13547 whole entry): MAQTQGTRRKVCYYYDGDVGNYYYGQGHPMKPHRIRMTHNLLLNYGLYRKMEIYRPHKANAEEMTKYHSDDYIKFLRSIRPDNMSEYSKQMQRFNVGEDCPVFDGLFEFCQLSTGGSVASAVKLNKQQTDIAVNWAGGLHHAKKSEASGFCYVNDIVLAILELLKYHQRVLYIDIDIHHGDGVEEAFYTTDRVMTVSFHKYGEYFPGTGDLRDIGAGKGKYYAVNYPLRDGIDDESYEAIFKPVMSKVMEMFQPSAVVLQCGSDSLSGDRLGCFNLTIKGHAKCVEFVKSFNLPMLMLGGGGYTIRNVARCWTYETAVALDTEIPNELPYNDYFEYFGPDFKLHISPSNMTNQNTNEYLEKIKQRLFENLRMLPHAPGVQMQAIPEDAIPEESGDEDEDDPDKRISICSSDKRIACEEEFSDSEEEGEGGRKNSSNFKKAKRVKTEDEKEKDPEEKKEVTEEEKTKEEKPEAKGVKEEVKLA
Sequence of Histone deacetylase 9 (Q9UKV0 whole entry): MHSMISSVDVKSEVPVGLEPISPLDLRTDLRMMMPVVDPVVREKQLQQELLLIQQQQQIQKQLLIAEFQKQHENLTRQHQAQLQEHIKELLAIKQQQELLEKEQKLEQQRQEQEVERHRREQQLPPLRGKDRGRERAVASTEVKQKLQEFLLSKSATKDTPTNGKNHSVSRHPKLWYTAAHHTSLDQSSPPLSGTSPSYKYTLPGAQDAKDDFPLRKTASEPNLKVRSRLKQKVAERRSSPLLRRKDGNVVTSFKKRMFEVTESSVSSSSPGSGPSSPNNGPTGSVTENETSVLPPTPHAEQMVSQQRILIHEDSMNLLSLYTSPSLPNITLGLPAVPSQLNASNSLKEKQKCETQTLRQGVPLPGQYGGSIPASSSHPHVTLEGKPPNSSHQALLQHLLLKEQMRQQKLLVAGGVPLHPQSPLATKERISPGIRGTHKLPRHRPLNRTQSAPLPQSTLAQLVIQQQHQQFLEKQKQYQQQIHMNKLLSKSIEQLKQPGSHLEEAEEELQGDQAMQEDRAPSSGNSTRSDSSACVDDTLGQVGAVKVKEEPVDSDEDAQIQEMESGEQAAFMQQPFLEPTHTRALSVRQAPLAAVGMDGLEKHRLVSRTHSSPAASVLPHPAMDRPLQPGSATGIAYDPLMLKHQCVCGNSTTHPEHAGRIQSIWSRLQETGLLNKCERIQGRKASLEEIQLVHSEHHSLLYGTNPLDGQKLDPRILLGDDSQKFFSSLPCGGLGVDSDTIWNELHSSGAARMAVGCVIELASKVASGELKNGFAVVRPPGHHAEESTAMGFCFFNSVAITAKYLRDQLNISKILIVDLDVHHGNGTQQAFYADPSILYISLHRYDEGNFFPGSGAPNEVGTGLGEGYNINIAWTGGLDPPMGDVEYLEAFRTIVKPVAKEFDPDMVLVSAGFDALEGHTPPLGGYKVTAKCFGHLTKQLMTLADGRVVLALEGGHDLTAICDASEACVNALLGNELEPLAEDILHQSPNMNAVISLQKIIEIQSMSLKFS
Sequence of Histone deacetylase 2 (Q92769 whole entry): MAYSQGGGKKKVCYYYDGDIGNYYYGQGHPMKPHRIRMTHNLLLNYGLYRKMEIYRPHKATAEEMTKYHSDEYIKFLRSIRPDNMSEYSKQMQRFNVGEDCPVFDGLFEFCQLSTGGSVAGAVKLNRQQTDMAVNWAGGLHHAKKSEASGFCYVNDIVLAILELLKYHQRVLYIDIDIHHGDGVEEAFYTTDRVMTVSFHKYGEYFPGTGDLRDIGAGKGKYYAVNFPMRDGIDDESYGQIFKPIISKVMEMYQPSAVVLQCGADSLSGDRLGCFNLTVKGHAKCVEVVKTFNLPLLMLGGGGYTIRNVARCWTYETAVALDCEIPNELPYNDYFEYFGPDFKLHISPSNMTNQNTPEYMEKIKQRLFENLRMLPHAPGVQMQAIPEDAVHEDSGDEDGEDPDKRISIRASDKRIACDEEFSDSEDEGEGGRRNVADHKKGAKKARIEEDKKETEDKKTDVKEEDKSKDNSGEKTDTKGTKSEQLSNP

As to `O=C(/C=C/c1ccc(C(c2c[nH]c3ccccc23)c2c[nH]c3ccccc23)cc1)NO`, the IC50 in [1] was 4.7 µM; in [2], 4.8 µM; in assay [3] it was 2.6 µM; in [4], 3.9 µM; in [5], 4.2 µM; in assay [6], 3.3 µM. In addition, the IC50 in [7] is 2.6 µM; in assay [8], 4.8 µM; in assay [9] it was 0.44 µM; in [10] it was 0.41 µM; in assay [11] it was 0.73 µM.

For orientation: IC50 means the concentration needed to halve the response being measured. Read a low IC50 as greater potency.

Values taken from ChEMBL document CHEMBL1153591, “Exploring bis-(indolyl)methane moiety as an alternative and innovative CAP group in the design of histone deacetylase (HDAC) inhibitors” (Bioorg Med Chem Lett, 2009).
